From PubChem
Shown are actives, neighbours in structure and some others; about 3.5% of the full set was active somewhere.
MrgX1 agonist: activates human MrgX1 receptor signaling; MrgX1-HEK293 cells, Fluo-4 calcium fluorescence, agonist mode; active compounds read high; B-score at 10 µM; 310,000 compounds, 0.44% hits;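 active means calcium response B-score plate-corrected fluorescence ratio at least 3 library SD, with starting fluorescence B-score inside 5 SD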
Target sequence (Q96LB2 whole entry, looked up): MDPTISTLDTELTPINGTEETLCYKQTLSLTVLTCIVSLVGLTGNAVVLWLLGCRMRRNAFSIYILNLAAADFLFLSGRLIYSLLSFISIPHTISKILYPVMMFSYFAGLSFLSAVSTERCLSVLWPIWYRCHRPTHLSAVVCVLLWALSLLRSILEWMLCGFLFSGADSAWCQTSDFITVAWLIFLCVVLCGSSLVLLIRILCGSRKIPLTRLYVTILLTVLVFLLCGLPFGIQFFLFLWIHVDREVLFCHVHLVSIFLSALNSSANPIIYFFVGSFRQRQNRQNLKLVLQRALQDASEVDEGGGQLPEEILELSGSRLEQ
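Material: HEK293 cells stably expressing human MrgX1 receptor | Quantity: 15,000 cells per well | Times: Cells plated overnight, dye loaded 0.5 h 37 °C, 0.5 h room temperature | Measured by: Kinetic Fluo-4 NW fluorescence of intracellular calcium | Control set: Positive and negative controls per plate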
MrgX1 allo act: allosterically activates human MrgX1 receptor signaling; Q96LB2; MrgX1-HEK293, Fluo-4 calcium flux, FDSS; active compounds read high; B-score at 10 µM; 310,000 compounds, 0.63% hits;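 active means plate-corrected calcium response at least 3 library SD above typical, normal starting fluorescence, not activating the receptor alone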;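 further: compound read alongside a low EC10 to EC30 dose of BAM8-22 agonist; peak minus trough fluorescence over baseline measured at the second addition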
RGS4 block: inhibitors of human RGS4. P49798. HEK293 M3R/RGS4 inducible, Fluo-4 calcium flux; active compounds read high; triggered by carbachol at its EC20. B-score at 10 µM. 310,000 compounds, 0.45% hits. AID 463165;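 active means B-score, a plate-corrected calcium signal, over three deviations above library mean, with baseline fluorescence within five deviations of library mean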;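 further: RGS4 expression induced by doxycycline in cells with stable M3 receptor; B-score is computed from the integrated fluorescence ratio over baseline after carbachol; higher B-score means a larger calcium signal and so more RGS4 inhibition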
Target sequence (P49798 whole entry, looked up): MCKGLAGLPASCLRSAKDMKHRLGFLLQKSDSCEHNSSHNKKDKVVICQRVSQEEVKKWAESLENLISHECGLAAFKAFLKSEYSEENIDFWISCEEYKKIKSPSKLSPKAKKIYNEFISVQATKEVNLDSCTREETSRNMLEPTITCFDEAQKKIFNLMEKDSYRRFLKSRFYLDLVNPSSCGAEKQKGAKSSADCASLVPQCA
MrgX1 antag: human MrgX1 receptor antagonism, primary screen. Q96LB2. MRGX1-HEK293 calcium flux, Fluo-4, BAM8-22 antagonism; active compounds read low. B-score at 10 µM. 310,000 compounds, 1.3% hits. AID 588676;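 active means calcium-response B-score plate-corrected more than 3 library SD below zero, starting fluorescence within 5 deviations, no agonist response on first addition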;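 further: peak minus trough fluorescence over baseline after final BAM8-22 challenge near maximal dose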
RGS4 act: potentiators or activators of RGS4 | B-score at 10 µM | AID 463111 | HEK293 M3R/inducible RGS4, carbachol calcium flux Fluo4; active compounds read low | 310,000 compounds, 0.92% hits;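 active means B-score of the integrated calcium signal more than 4 SD below the library mean, with starting fluorescence not abnormally high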;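 further: negative B-score means reduced calcium response which marks RGS4 activation or potentiation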
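Reagent: ECmax carbachol challenge; Test system: M3R-expressing HEK293 line, RGS4 induced by doxycycline; Schedule: overnight RGS4 induction, 30 min dye load 37 °C, 20 min compound RT; Detection: calcium dye Fluo4 fluorescence; Read-out: Agonist-evoked peak-minus-minimum fluorescence over baseline, integrated ratio, B score.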
MrgX1 allo conf: reconfirmed allosteric activator of human MrgX1 receptor | shares compounds with MrgX1 allo act | MrgX1-HEK293, Fluo-4 calcium fluorescence, FDSS | activation (ratio percentage), % at 10 µM | 1,200 compounds, 13% hits;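 active means ratio at least 3 SD above the weak peptide control, stable starting fluorescence, no direct agonism earlier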;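 further: compound followed by low BAM8-22 agonist challenge near EC20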
HEK293 Ca flux: counter-screen for MrgX1 antagonists: effect in parental HEK293 cells | shares compounds with MrgX1 antag | Fluo-4 calcium fluorescence, FDSS | fluorescence ratio F(max-min)/F0 at 10 µM | 4,000 compounds, 2% hits | AID 624111;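 active means duplicate-averaged calcium fluorescence ratio at least three times the standard deviation of buffer wells, a nonspecific response in parental cells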
HEK293 Ca counter: activity in parental HEK293 cells without MrgX1; shares compounds with MrgX1 antag; parental HEK293 calcium flux, Fluo-4 fluorescence ratio; active compounds read high; fluorescence ratio F(max-min)/F0 at 10 µM; 4,000 compounds, 0.4% hits; AID 624114;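 active means calcium fluorescence ratio, averaged over duplicates, at least 3 SD of the buffer-well ratio, meaning a nonspecific response in receptor-free cells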;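 further: untransfected parental HEK293 lacking MrgX1 used as counterscreen for MrgX1 allosteric activators; fluorescence change taken during the second addition on a kinetic imager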
HEK293 Ca cntr2: counter-screen for MrgX1 activators: effect in parental HEK293 cells | shares compounds with MrgX1 antag | Fluo-4 calcium fluorescence (FDSS); active compounds read high | fluorescence ratio F(max-min)/F0 at 10 µM | 4,000 compounds, 8.7% hits;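 active means calcium fluorescence ratio at least three times the spread of buffer wells, meaning a non-specific response in parental cells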
An asterisk follows results filed as active.

What do the screens show for `Cc1ccn2c(=O)c(C(=O)NC3CCCCC3C)c(O)nc2c1` (configuration not stated)?
MrgX1 agonist: inactive; MrgX1 allo act: 9.3*; RGS4 block: inactive; MrgX1 antag: inactive; RGS4 act: inactive; MrgX1 allo conf: inactive; HEK293 Ca flux: inactive; HEK293 Ca counter: inactive; HEK293 Ca cntr2: inactive

What do the screens show for `O=C(Nc1ccccc1N1CCOCC1)c1ccc2ccccc2c1`?
MrgX1 agonist: inactive; MrgX1 allo act: 7.2*; RGS4 block: inactive; MrgX1 antag: inactive; RGS4 act: inactive; MrgX1 allo conf: inactive; HEK293 Ca flux: inactive; HEK293 Ca counter: inactive; HEK293 Ca cntr2: inactive

How did O=C(COc1ccc(Br)cc1Cl)c1ccc[nH]1 do in these assays?
MrgX1 agonist: inactive; MrgX1 allo act: 9.7*; RGS4 block: inactive; MrgX1 antag: inactive; RGS4 act: inactive; MrgX1 allo conf: inactive; HEK293 Ca flux: inactive; HEK293 Ca counter: inactive; HEK293 Ca cntr2: inactive

What do the screens show for `COc1ccc(N(C(=O)COc2cccc(C)c2)S(=O)(=O)c2ccc(C)cc2)cc1`?
MrgX1 agonist: inactive; MrgX1 allo act: 18*; RGS4 block: inactive; MrgX1 antag: inactive; RGS4 act: inactive; MrgX1 allo conf: inactive; HEK293 Ca flux: inactive; HEK293 Ca counter: inactive; HEK293 Ca cntr2: inactive

What do the screens show for `O=C(N/N=C\c1c(O)ccc2ccccc12)c1ccc(S(=O)(=O)N2CCCCC2)cc1`?
MrgX1 agonist: inactive; MrgX1 allo act: 20*; RGS4 block: inactive; MrgX1 antag: inactive; RGS4 act: inactive; MrgX1 allo conf: inactive; HEK293 Ca flux: 0.42*; HEK293 Ca counter: inactive; HEK293 Ca cntr2: 65*

How did Cc1cc(C)nc(N/N=C/C2=C(N3CCOCC3)C(=C\c3ccc(Cl)cc3)/CC2)n1 do in these assays?
MrgX1 agonist: inactive; MrgX1 allo act: inactive; RGS4 block: inactive; MrgX1 antag: inactive; RGS4 act: inactive

Results for CC(C)C1Oc2ccccc2N(CC(=O)NCCCN2C(C)CCCC2C)C1=O (configuration not stated) ?
MrgX1 agonist: inactive; MrgX1 allo act: inactive; RGS4 block: inactive; MrgX1 antag: inactive; RGS4 act: inactive

What do the screens show for `N#CC1=C(N)OC2=C(CCc3ccccc32)C1c1ccccc1` (configuration not stated)?
MrgX1 agonist: inactive; MrgX1 allo act: 9.7*; RGS4 block: inactive; MrgX1 antag: inactive; RGS4 act: inactive; MrgX1 allo conf: inactive; HEK293 Ca flux: inactive; HEK293 Ca counter: inactive; HEK293 Ca cntr2: inactive

Results for CCc1noc(C)c1C(=O)OCC(=O)c1ccccc1OC ?
MrgX1 agonist: inactive; MrgX1 allo act: inactive; RGS4 block: inactive; MrgX1 antag: inactive; RGS4 act: inactive

How did Cc1sc2ncnc(NCC(C)(C)N3CCOCC3)c2c1C do in these assays?
MrgX1 agonist: inactive; MrgX1 allo act: 8.7*; RGS4 block: inactive; MrgX1 antag: inactive; RGS4 act: inactive; MrgX1 allo conf: inactive; HEK293 Ca flux: inactive; HEK293 Ca counter: inactive; HEK293 Ca cntr2: inactive

How did O=C1CCCN1CCCNCC(O)c1ccccc1 (configuration not stated) do in these assays?
MrgX1 agonist: inactive; MrgX1 allo act: inactive; RGS4 block: inactive; MrgX1 antag: inactive; RGS4 act: inactive

What do the screens show for `CC1CCc2c(C(=O)NCc3ccccn3)csc2C1` (configuration not stated)?
MrgX1 agonist: inactive; MrgX1 allo act: inactive; RGS4 block: inactive; MrgX1 antag: inactive; RGS4 act: inactive
